Results collected from several papers.
Target: Ephrin type-A receptor 6 (EPHA6, Homo sapiens, UniProt Q9UF33)
One construct used (Q9UF33 23-1036): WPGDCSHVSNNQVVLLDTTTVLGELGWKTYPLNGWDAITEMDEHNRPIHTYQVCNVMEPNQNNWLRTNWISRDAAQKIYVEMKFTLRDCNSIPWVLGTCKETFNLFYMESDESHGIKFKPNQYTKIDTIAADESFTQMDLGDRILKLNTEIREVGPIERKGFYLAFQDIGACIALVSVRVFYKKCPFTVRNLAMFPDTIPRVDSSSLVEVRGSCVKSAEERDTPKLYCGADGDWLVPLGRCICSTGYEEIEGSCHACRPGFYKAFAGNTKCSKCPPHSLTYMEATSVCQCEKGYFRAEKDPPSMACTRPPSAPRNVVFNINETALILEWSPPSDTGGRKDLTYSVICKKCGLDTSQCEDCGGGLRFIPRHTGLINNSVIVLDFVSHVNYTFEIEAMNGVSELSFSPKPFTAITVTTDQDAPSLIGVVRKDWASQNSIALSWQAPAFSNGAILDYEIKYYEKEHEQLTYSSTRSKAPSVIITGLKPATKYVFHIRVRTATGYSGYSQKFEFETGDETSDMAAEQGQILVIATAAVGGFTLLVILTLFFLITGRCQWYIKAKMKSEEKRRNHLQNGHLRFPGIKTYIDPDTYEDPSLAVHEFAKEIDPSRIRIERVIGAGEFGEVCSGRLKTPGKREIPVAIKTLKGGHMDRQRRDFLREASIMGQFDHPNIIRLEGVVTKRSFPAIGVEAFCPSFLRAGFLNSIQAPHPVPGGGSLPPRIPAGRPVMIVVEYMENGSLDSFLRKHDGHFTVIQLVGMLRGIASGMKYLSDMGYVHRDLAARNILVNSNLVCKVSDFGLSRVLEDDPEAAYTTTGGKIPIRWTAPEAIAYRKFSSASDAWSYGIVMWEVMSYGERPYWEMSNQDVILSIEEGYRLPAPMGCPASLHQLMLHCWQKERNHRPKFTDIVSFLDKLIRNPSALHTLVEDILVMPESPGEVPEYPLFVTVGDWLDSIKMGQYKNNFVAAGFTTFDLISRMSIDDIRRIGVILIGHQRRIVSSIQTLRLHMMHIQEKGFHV

`CN(C)c1nccc(-c2cnc3ncccn23)n1` has a remaining binding of 98% (binding; 1 µM).
For `COc1ncc2cc3ccccc3nc2c1C#N`, the remaining binding was 98% (cell-free assay, competition with immobilised ligand; 5 µM).
The remaining binding of `CNC(=O)[C@@H]1CC[C@@H](n2c(-c3ccc4cnccc4c3)nc3ccc(C(=O)NCc4cccc(C(N)=O)c4)cc32)C1` is reported as 100% (binding, competition with immobilised ligand; 1 µM).
The remaining binding of `C[C@@H]1CCN(c2nccc(-c3cnn4ncccc34)n2)C1` is reported as 100% (binding; 1 µM).
For `Cc1nc(Cc2cccc(C(F)(F)F)c2)sc1-c1ccc(C(N)=O)nc1`, the remaining binding was 96% (cell-free assay, competition with immobilised ligand; 1 µM).
With `CCN1CCN(Cc2ccc(C(=O)Nc3ccc(C)c(Oc4ccc5c(c4)CC(=O)N5)c3)cc2C(F)(F)F)CC1` the remaining binding was 100% (binding, competition with immobilised ligand; 1 µM).
For `CCCCN(CCCC)C(=O)CN1C[C@H](c2cc(OC)c3c(c2)OCO3)[C@@H](C(=O)O)[C@@H]1CC(C)(C)CCC`, the remaining binding was 100% (cell-free assay, competition with immobilised ligand; 1 µM).
`COc1cnc(Nc2cccc(S(N)(=O)=O)c2)nc1N1CCN(c2ccccc2)C(=O)C1` has a remaining binding of 100% (binding, competition with immobilised ligand; 1 µM).
The remaining binding of `O=C(NCCCN1CCOCC1)c1ccc(Nc2ncc(Cl)c(-c3ccc(Cl)s3)n2)cc1` is reported as 63% (binding, competition with immobilised ligand; 1 µM).
`C=CC(=O)N1CCC(C(=O)NCC(=O)N2CCN(c3nc(-c4cnc(N)nc4C(F)F)nc(N4CCOCC4)n3)CC2)CC1` gave a remaining binding of 100% (binding, competition with immobilised ligand; 1 µM).
`O=C(NCCCN1CCOCC1)c1ccc(Nc2nccc(-c3cc4ccccc4s3)n2)cc1` gave a remaining binding of 97% (binding, competition with immobilised ligand; 1 µM).
With `CC(=O)N1CCC(c2ccc(C(=O)NC3=NCCN3)cc2C(F)(F)F)CC1` the remaining binding was 98% (cell-free assay, competition with immobilised ligand; 1 µM).
The remaining binding of `c1cnn2ncc(-c3ccnc(N4CCC45COC5)n3)c2c1` is reported as 95% (binding; 1 µM).
For `COc1cc(-c2cn(C3CCc4c(F)cccc4N(CC(F)(F)F)C3=O)nn2)ccc1-n1cnc(C)c1` (stereo not drawn), the remaining binding was 100% (cell-free assay, competition with immobilised ligand; 1 µM).
With `F[C@@H]1CCN(c2nccc(-c3cnn4ncccc34)n2)C1` the remaining binding was 80% (binding; 1 µM).
With `CNCc1ccccc1-c1csc([C@@H](C)Nc2nc(C)nc3cc(OC)c(OC)cc23)c1` the remaining binding was 96% (cell-free assay, competition with immobilised ligand; 1 µM).
The remaining binding of `CN(c1nccc(-c2cnn3ncccc23)n1)C1CC1` is reported as 99% (binding; 1 µM).
The remaining binding of `CO[C@@H](C)c1c(Nc2ccc([C@H](N(C)C(=O)C3CCS(=O)(=O)CC3)C(F)(F)F)cc2)cnc2cc(Cl)nn12` is reported as 100% (cell-free assay, competition with immobilised ligand; 1 µM).
`O=C(c1ccc(Nc2ncc(Cl)c(-c3ccc(Cl)s3)n2)cc1)N1CCC(N2CCCC2)CC1` gave a remaining binding of 51% (binding, competition with immobilised ligand; 1 µM).
With `CN(CCCC(F)(F)F)c1nccc(-c2cnn3ncccc23)n1` the remaining binding was 89% (binding; 1 µM).
`O=C(Nc1c[nH]nc1C(=O)NC1CCNCC1)c1cc(F)cc(F)c1` has a remaining binding of 100% (binding, competition with immobilised ligand; 1 µM).
